An excerpt weighted towards active compounds, which were near 11% of everything screened.
S1P3 ag = activates the human S1P3 receptor. S1P3 NFAT-BLA reporter cells, agonism, FRET ratio; relative to 1 µM S1P, basal subtracted. activation, % at 4.5 µM. 60,000 tested, 0.1% active. AID 373;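 active = activation above the screen-wide mean plus 3 SD, cut at about 4.5% in these data, passing the limit was not always enough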
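material = human S1P3 NFAT-BLA reporter CHO cells | schedule = 4 h compound at 37 °C, 2 h substrate at RT | measured by = fluorescent BLA substrate, ex 405 nm, em 460/535 nm ratio | controls = 1 µM S1P reference | replication = primary once, confirmation triplicate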
S1P1 ag pot = activates or potentiates agonism at human S1P1 receptor | 56,000 tested, 0.57% active | P21453 | activation, % at 9.5 µM | S1P1 CRE-bla cells, forskolin, beta-lactamase FRET, potentiator mode; S1P1 agonist co-added at EC20, 2 nM; 100% = saturating reference agonist, 0% = basal;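 active = activation above a cutoff set at the mean activation of all tested compounds plus 3 SD, cut at about 54% in these data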;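 note: forskolin at 4 µM as EC80 and the EC20 agonist is SEW2871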
M1 ag = M1 muscarinic receptor agonism; 64,000 tested, 3% active; B-score at 10 µM; AID 626; CHO-M1 cells, Fluo-4 calcium fluorescence, agonist mode; active compounds read high;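 active = fluorescence rise, raw or as B-score row- and column-corrected plate score, outside the 99.7% band of its plate's samples, either direction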
D1 allo mod = D1 dopamine receptor (human) allosteric modulation. P21728. HEK293 D1, CRE-luciferase, dopamine EC30 potentiation; actives deviate in either direction. B-score at 10 µM. 58,000 tested, 5.9% active;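 active = luminescence count or its row- and column-corrected plate score outside the 99.7% band of the plate's sample wells, on either side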
M1 antagonist = M1 muscarinic receptor (rat) antagonism. P08482. CHO-M1 cells, Fluo-4 calcium, ACh EC80 antagonist mode; active compounds read low. B-score at 10 µM. 64,000 tested, 3.4% active. AID 628;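 active = calcium fluorescence response, raw or row-and-column corrected B-score, differing from the plate sample mean either way at a set confidence level, mostly lower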
Target sequence (P08482 whole entry, looked up): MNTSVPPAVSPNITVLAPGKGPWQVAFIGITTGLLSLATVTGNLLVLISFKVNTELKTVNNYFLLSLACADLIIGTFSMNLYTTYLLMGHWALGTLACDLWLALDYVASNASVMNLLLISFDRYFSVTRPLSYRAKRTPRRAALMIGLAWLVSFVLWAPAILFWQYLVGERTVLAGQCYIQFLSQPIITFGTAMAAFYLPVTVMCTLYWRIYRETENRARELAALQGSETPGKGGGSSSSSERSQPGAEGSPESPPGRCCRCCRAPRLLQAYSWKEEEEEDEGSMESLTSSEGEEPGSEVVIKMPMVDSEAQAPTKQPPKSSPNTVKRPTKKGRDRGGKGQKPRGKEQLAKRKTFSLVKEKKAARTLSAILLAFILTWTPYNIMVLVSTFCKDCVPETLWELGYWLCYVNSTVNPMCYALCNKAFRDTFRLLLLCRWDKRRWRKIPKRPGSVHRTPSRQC
M1 antag conf = M1 muscarinic receptor (rat) antagonism, confirmed. shares compounds with M1 antagonist. CHO-M1 cells, Fluo-4 calcium, ACh EC80 antagonism; active compounds read low. calcium response (max-min fluorescence) at 10 µM. 1,700 tested, 43% active. AID 677;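 active = calcium response below the same-plate mean of wells given acetylcholine alone at its 80%-effect dose, minus 3 SD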
mGluR4 antag = selectivity test for M1 antagonists: human mGluR4 receptor. shares compounds with M1 antagonist. 1,700 tested, 0.9% active. fluorescence response (max-min) at 10 µM. CHO-mGluR4 calcium flux, Fluo-4 fluorescence, glutamate EC80; active compounds read low;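 active = fluorescence response below the plate's average for near-maximal glutamate wells, less 3 SD of those wells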;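 note: raw unnormalized fluorescence span taken in the window right after glutamate addition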
Hits are given with their value; – = inactive; · = not tested or not shown.

SMILES | S1P3 ag | S1P1 ag pot | M1 ag | D1 allo mod | M1 antagonist | M1 antag conf | mGluR4 antag
O=C(CN1CCC(n2nnc3cc(F)ccc32)CC1)NC1CCCCC1 | – | – | – | – | -3.68 | – | –
COc1cccc(C(c2nnnn2Cc2ccco2)N2CCN(c3cccc(C)c3C)CC2)c1OC (stereo not given) | – | – | – | – | -4.28 | – | –
COc1ccc(CC(=O)OCC(=O)NC(=O)NC2CCCCC2)cc1 | – | – | – | – | – | · | ·
CN1CCN(CCCNC(=O)c2cc3c(=O)n(C)c4ccccc4c3s2)CC1 | – | – | – | – | -2.8 | – | –
COc1ccc(S(=O)(=O)Nc2ccccc2C(=O)NC(C)C)cc1OC | – | – | – | – | – | · | ·
Oc1[nH]c2ccccc2c1C1=NCCCC1 | – | – | – | – | – | · | ·
Cc1ccc2[nH]c3c(N4CCOCC4)ncnc3c2c1 | – | – | – | – | – | · | ·
Cc1cc(=O)[nH]c(S/C=C/c2ccccc2)n1 | – | – | – | – | – | · | ·
O=C(CN1C(=O)CCSc2ccccc21)Nc1ccc(F)cc1 | – | – | – | – | – | · | ·
CCN(CCNS(=O)(=O)c1ccc2[nH]c(=O)sc2c1)c1ccccc1 | – | – | – | – | -2.42 | – | 156
O=C1C(=C2CCCCC2)SC(=S)N1Cc1ccco1 | – | – | – | – | -7.3 | 111 | –
Cc1ccc2nc(NC3=NCN(Cc4ccccc4)CN3)nc(C)c2c1 | – | – | – | – | – | · | ·
O=C(c1cccs1)c1cn(CC(=O)N2CCc3ccccc3C2)c2ccccc12 | – | – | – | – | -7.23 | – | –
CC(=O)Nc1ccc(OCC(O)CN2CCN(c3cc(Cl)ccc3C)CC2)cc1 (stereo not given) | – | – | – | – | – | · | ·
CC(=O)Nc1ccc(Nc2nc(C)nc3c2oc2ccccc23)cc1 | – | – | · | · | · | · | ·
CCCS(=O)(=O)N1CCC(C(=O)NCC2CCCO2)CC1 (stereo not given) | – | – | – | – | – | · | ·
CC1CCCN(Cc2nc3c(c(=O)n(C)c(=O)n3C)n2Cc2c(F)cccc2Cl)C1 (stereo not given) | – | – | – | – | -1.01 | – | –
COc1ccc(-n2c(COc3ccccc3)nnc2SCc2ccc(C#N)cc2)cc1 | – | – | – | – | -3.35 | – | –
O=C(CCN1CCC(c2ccccc2)C1)c1cccs1 (stereo not given) | – | – | – | -4.7 | -5.1 | – | –
O=c1ccc2cc3c([nH]c4ccc(Br)cc43)oc-2c1O | – | – | – | – | -1.43 | – | –
COc1ccc(C2CC(c3ccccc3)Nc3nc(N)nn32)cc1 (stereo not given) | – | – | – | · | – | · | ·
Cc1ccccc1N1CCN(S(=O)(=O)c2ccc3oc(=O)ccc3c2)CC1 | – | · | – | – | -3.33 | – | –
CCn1c(=N)n(CC(=O)C23CC4CC(CC(C4)C2)C3)c2ccccc21 | – | – | – | – | -12.1 | 198 | –
CNS(=O)(=O)c1cccc(C(=O)OCc2cc(Cl)cc3c2OCOC3)c1 | – | – | – | – | – | · | ·
O=C(Cn1c(=O)oc2cc(S(=O)(=O)N3CCc4ccccc43)ccc21)NC1CCCC1 | – | – | – | – | -4.3 | 503 | –
SMILES | S1P3 ag | S1P1 ag pot | M1 ag | D1 allo mod | M1 antagonist | M1 antag conf | mGluR4 antag
COc1cc2nc(NCCN3CCOCC3)n3nc(-c4ccccc4)nc3c2cc1OC | – | – | – | – | – | · | ·
CCCC(=O)N(c1ccc(F)cc1)C1C=CS(=O)(=O)C1 (stereo not given) | – | – | – | – | – | · | ·
CCCCn1c(CN2CCN(c3ccccc3)CC2)nc2c1c(=O)n(C)c(=O)n2C | – | – | – | – | – | · | ·
COC(=O)c1cc(OC)c(OC)cc1NC(=O)c1cc(C)on1 | – | – | – | · | – | · | ·
COC(=O)[C@H](C)NC(=O)Nc1cc(OC)ccc1OC | – | – | – | – | -1.36 | – | –
CC(=O)N1CCC2(CC1)C(C#N)=C(N)Oc1n[nH]c(CSc3ccc(C)cc3)c12 | – | – | – | – | -2.38 | – | 127
CCC(C)[C@H](NC(=O)Nc1ccc(C(C)=O)cc1)C(=O)OC (stereo not given in full) | – | – | – | – | – | · | ·

Compound activity deposited in PubChem BioAssay by several laboratories.
